From ChEMBL document CHEMBL4000211, “Discovery of novel polycyclic spiro-fused carbocyclicoxindole-based anticancer agents” (Eur J Med Chem, 2017)

Key:
[1] = test system: A549; test: Antiproliferative activity against human A549 cells after 48 hrs by MTT assay; assay type: functional, cell-based; conditions: A549, 48 h
In short: (§1)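 Cells seeded at 3×10³/well and grown 24 h, then exposed 48 h to six final concentrations, twofold steps down from 30. MTT (5 mg/mL) was added for 2–4 h at 37 °C. Supernatant was removed, formazan dissolved in DMSO, and OD read at 570 nm. Results are given as IC50, or as percent inhibition where IC50 exceeds the top concentration. At least three runs.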

[2] = test system: A2780/Taxol; test: Antiproliferative activity against human A2780T cells at 30 uM after 48 hrs by MTT assay relative to control; assay type: functional; in short: as §1
[3] = test system: NCI-H1299; test: Antiproliferative activity against human NCI-H1299 cells after 48 hrs by MTT assay; assay type: functional, cell-based; conditions: NCI-H1299, 48 h; in short: as §1
[4] = test system: BGC-823; test: Antiproliferative activity against human BGC823 cells after 48 hrs by MTT assay; assay type: functional, cell-based; conditions: BGC-823, 48 h; in short: as §1
[5] = test system: MCF7; test: Antiproliferative activity against human MCF7 cells after 48 hrs by MTT assay; assay type: functional, cell-based; conditions: MCF7, 48 h; in short: as §1
[6] = test system: NCI-H1975; test: Antiproliferative activity against human NCI-H1975 cells after 48 hrs by MTT assay; assay type: functional, cell-based; conditions: NCI-H1975, 48 h; in short: as §1
[7] = test system: CT26; test: Antiproliferative activity against mouse CT26 cells after 48 hrs by MTT assay; assay type: functional, cell-based; conditions: CT26, 48 h; in short: as §1
[8] = test system: HCT-116; test: Antiproliferative activity against human HCT116 cells after 48 hrs by MTT assay; assay type: functional, cell-based; conditions: HCT-116, 48 h; in short: as §1
[9] = test system: A2780S; test: Antiproliferative activity against human A2780S cells at 30 uM after 48 hrs by MTT assay relative to control; assay type: functional; in short: as §1
[10] = test system: A2780S; test: Antiproliferative activity against human A2780S cells after 48 hrs by MTT assay; assay type: functional, cell-based; in short: as §1

| Structure (SMILES) | IC50 [1] [µM] | IC50 [3] [µM] | IC50 [4] [µM] | IC50 [5] [µM] | IC50 [6] [µM] | IC50 [7] [µM] | IC50 [8] [µM] | IC50 [10] [µM] | inhibition at 30 µM [2] [%] | inhibition at 30 µM [9] [%] |
| --- | --- | --- | --- | --- | --- | --- | --- | --- | --- | --- |
| CC[C@@H]1C(C=O)=C[C@H]2[C@@H](c3ccccc3O[C@@H]2CC)[C@@]12C(=O)Nc1ccccc12 | > 30 | > 30 | > 30 | > 30 | > 30 | > 30 | > 30 | – | 9 | 34.1 |
| C[C@@H]1C(C=O)=C[C@H]2[C@@H](c3cc([N+](=O)[O-])ccc3O[C@@H]2C)[C@@]12C(=O)Nc1ccccc12 | > 30 | > 30 | > 30 | > 30 | > 30 | > 30 | > 30 | – | 0.2 | 25.2 |
| C[C@@H]1C(C=O)=C[C@H]2[C@@H](c3ccccc3OC2(C)C)[C@@]12C(=O)Nc1ccccc12 | > 30 | > 30 | > 30 | > 30 | > 30 | > 30 | > 30 | – | 3.8 | 14.4 |
| C[C@@H]1C(C=O)=C[C@H]2[C@@H](c3ccccc3O[C@@H]2C)[C@@]12C(=O)N(c1ccccc1)c1ccccc12 | > 30 | 30 | 25.7 | > 30 | > 30 | > 30 | > 30 | 18.9 | 40.6 | – |
| C[C@@H]1C(C=O)=C[C@H]2[C@@H](c3cc(Cl)ccc3O[C@@H]2C)[C@@]12C(=O)Nc1ccccc12 | > 30 | > 30 | > 30 | > 30 | > 30 | > 30 | > 30 | – | 5.8 | 16.5 |
| C[C@@H]1C(C=O)=C[C@H]2[C@@H](c3cc(F)ccc3O[C@@H]2C)[C@@]12C(=O)Nc1ccccc12 | > 30 | > 30 | > 30 | > 30 | > 30 | > 30 | > 30 | – | 2.6 | 22.7 |
| C[C@@H]1C(C=O)=C[C@H]2[C@@H](c3cc(Br)ccc3O[C@@H]2C)[C@@]12C(=O)Nc1ccccc12 | > 30 | > 30 | > 30 | > 30 | > 30 | > 30 | > 30 | – | 2.3 | 35.9 |
| CCC[C@@H]1C(C=O)=C[C@H]2[C@@H](c3ccccc3O[C@@H]2CCC)[C@@]12C(=O)Nc1ccccc12 | > 30 | > 30 | > 30 | > 30 | > 30 | > 30 | > 30 | 25.7 | 33.1 | – |
| Cc1ccc2c(c1)[C@@H]1[C@H](C=C(C=O)[C@@H](C)[C@]13C(=O)Nc1ccccc13)[C@@H](C)O2 | > 30 | > 30 | > 30 | > 30 | > 30 | > 30 | > 30 | – | 10.4 | 28.2 |
| O=CC1=C[C@@H]2COc3ccccc3[C@H]2C2(C1)C(=O)Nc1ccccc12 (some centres not stated) | > 30 | > 30 | > 30 | > 30 | > 30 | 27.1 | 25.8 | 21.6 | 25 | – |
| C[C@@H]1C(C=O)=C[C@H]2[C@@H](c3ccccc3O[C@@H]2C)[C@@]12C(=O)Nc1cc(Cl)ccc12 | > 30 | > 30 | > 30 | > 30 | > 30 | > 30 | > 30 | 19.7 | 13.1 | – |

The next lines start with results.

| IC50 [1] [µM] | IC50 [3] [µM] | IC50 [4] [µM] | IC50 [5] [µM] | IC50 [6] [µM] | IC50 [7] [µM] | IC50 [8] [µM] | IC50 [10] [µM] | Structure (SMILES) | inhibition at 30 µM [2] [%] | inhibition at 30 µM [9] [%] |
| --- | --- | --- | --- | --- | --- | --- | --- | --- | --- | --- |
| > 30 | > 30 | > 30 | > 30 | > 30 | > 30 | > 30 | – | C[C@@H]1C(C=O)=C[C@H]2[C@@H](c3ccccc3O[C@@H]2C)[C@@]12C(=O)Nc1ccccc12 | 17.3 | 23.5 |
| > 30 | > 30 | > 30 | > 30 | > 30 | > 30 | > 30 | – | COc1ccc2c(c1)O[C@H](C)[C@H]1C=C(C=O)[C@@H](C)[C@]3(C(=O)Nc4ccccc43)[C@H]21 | 3.9 | 9.3 |
| > 30 | > 30 | > 30 | > 30 | > 30 | > 30 | > 30 | – | C[C@@H]1C(C=O)=C[C@H]2[C@@H](c3ccccc3O[C@@H]2C)[C@@]12C(=O)Nc1ccc(F)cc12 | 4.4 | 14.5 |
| > 30 | > 30 | > 30 | > 30 | > 30 | > 30 | > 30 | – | C[C@@H]1C(C=O)=C[C@H]2[C@@H](c3cccc(F)c3O[C@@H]2C)[C@@]12C(=O)Nc1ccccc12 | 5.7 | 22.2 |
| > 30 | > 30 | > 30 | > 30 | > 30 | > 30 | > 30 | – | C[C@@H]1C(C=O)=C[C@H]2[C@@H](c3ccccc3O[C@@H]2C)[C@@]12C(=O)N(C)c1ccccc12 | 4.5 | 26.3 |
| > 30 | > 30 | > 30 | > 30 | > 30 | > 30 | > 30 | – | Cc1ccc2c(c1)[C@]1(C(=O)N2)[C@H](C)C(C=O)=C[C@H]2[C@H]1c1ccccc1O[C@@H]2C | 7.1 | 12.8 |
| > 30 | > 30 | > 30 | > 30 | > 30 | > 30 | > 30 | – | C[C@@H]1C(C=O)=C[C@H]2[C@@H](c3ccccc3N[C@@H]2C)[C@@]12C(=O)Nc1ccccc12 | 15.2 | 47.2 |
